Active and inactive are the calls of the source. The calls are words filed in the database; no cut-off is given here.
Species: Bos taurus
Assay: Binding affinity to GPER in BCAEC protein extracts using compound loaded on to affinity chromatography Agarose columns incubated overnight at 4 degC with mild tumbling by Coomassie-blue staining based SDS-PAGE and Western blot method
Procedure, shortened: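 Propargyl derivative coupled to agarose-azide beads by click chemistry; coupling gauged by fluorescence of washings against an external calibration curve. Three control columns lacked ligand and/or copper sulfate/ascorbate. BCAEC protein extract (0.8–1.0 mg) loaded, overnight 4 °C with mild tumbling. Washed with 5 mM EDTA/0.5% SDS/250 mM NaCl in PBS pH 7.5, then PBS. Eluted in PBS with 8 M urea, concentrated, run on SDS-PAGE with Coomassie staining. Western blot used monoclonal GPER antibody.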

Question: How did the Activity turn out when `Oc1cc(O)c2c(c1)O[C@H](c1ccc(O)c(O)c1)[C@H](O)C2` was run?
Answer: Active

Species: Bos taurus
Assay: Agonist activity at GPER in BCAEC assessed as increase in eNOS Ser1179 phosphorylation at 1 uM pre-incubated with 1 uM GPER antagonist G15 for 30 mins followed by compound incubation for 10 mins by Western blot relative to untreated control
Design: scale not given: the % may be the effect or the level left
Procedure, shortened: (§1)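 Bovine coronary artery endothelial cells stimulated 10 min with 1 μM ligand; (−)-epicatechin at 1 μM as reference. For GPER blockade, cells pre-incubated 30 min with G15 (1 μM) before ligand. Ser1179-phosphorylated eNOS immunodetected by Western blot. Control set to 1, or Epi set to 100% with derivatives expressed as percent of Epi. Mean ± SEM, n=5 per group.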

Question: For `Oc1cc(O)c2c(c1)O[C@H](c1ccc(O)c(O)c1)[C@H](O)C2`, which Activity is on record?
Answer: 55.6%

Question: `C#CCOc1cc(OCC#C)c2c(c1)O[C@H](c1ccc(OCC#C)c(OCC#C)c1)[C@H](O)C2` was tested. Which Activity did it give?
Answer: 57.4%

Question: Which Activity does the source give for `C#CCOc1cc(OCC#C)c2c(c1)O[C@H](c1ccc(OCC#C)c(OCC#C)c1)[C@H](OCC#C)C2` here?
Answer: 54.8%

Question: How did the Activity turn out when `CS(=O)(=O)O[C@@H]1Cc2c(O)cc(O)cc2O[C@@H]1c1ccc(O)c(O)c1` was run?
Answer: 53%

Question: For `C#CCO[C@@H]1Cc2c(O)cc(O)cc2O[C@@H]1c1ccc(O)c(O)c1`, which Activity is on record?
Answer: 59.3%

Species: Bos taurus
Assay: Agonist activity at GPER in BCAEC assessed as increase in eNOS Ser1179 phosphorylation at 1 uM incubated for 10 mins by Western blot relative to untreated (-)-epicatechin
Procedure, shortened: as §1

Question: Which Activity does the source give for `C#CCOc1cc(OCC#C)c2c(c1)O[C@H](c1ccc(OCC#C)c(OCC#C)c1)[C@H](O)C2` here?
Answer: 111%

Question: Which Activity does the source give for `C#CCOc1cc(OCC#C)c2c(c1)O[C@H](c1ccc(OCC#C)c(OCC#C)c1)[C@H](OCC#C)C2` here?
Answer: 92.6%

Question: For `CS(=O)(=O)O[C@@H]1Cc2c(O)cc(O)cc2O[C@@H]1c1ccc(O)c(O)c1`, which Activity is on record?
Answer: 64.8%

Question: With `C#CCO[C@@H]1Cc2c(O)cc(O)cc2O[C@@H]1c1ccc(O)c(O)c1` as the compound, how does the Activity read?
Answer: 137%

Species: Bos taurus
Assay: Agonist activity at GPER in BCAEC assessed as increase in nitric oxide production at 1 uM incubated for 10 mins by nitrate/nitrite fluorometric assay relative to untreated (-)-epicatechin
Procedure, shortened: (§2)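 BCAEC given 1 μM ligand for 10 min, with 1 μM (−)-epicatechin as reference; GPER blockade by 30 min pre-incubation with 1 μM G15 before ligand. Nitrates/nitrites in supernatant measured as surrogate of NO synthesis. Values normalized to control (set to 1) or to Epi (100%). Mean ± SEM, n=5 per group.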

Question: With `C#CCOc1cc(OCC#C)c2c(c1)O[C@H](c1ccc(OCC#C)c(OCC#C)c1)[C@H](O)C2` as the compound, how does the Activity read?
Answer: 107%

Question: With `C#CCOc1cc(OCC#C)c2c(c1)O[C@H](c1ccc(OCC#C)c(OCC#C)c1)[C@H](OCC#C)C2` as the compound, how does the Activity read?
Answer: 102%

Question: For `CS(=O)(=O)O[C@@H]1Cc2c(O)cc(O)cc2O[C@@H]1c1ccc(O)c(O)c1`, which Activity is on record?
Answer: 54.5%

Question: How did the Activity turn out when `C#CCO[C@@H]1Cc2c(O)cc(O)cc2O[C@@H]1c1ccc(O)c(O)c1` was run?
Answer: 142%

Species: Bos taurus
Assay: Agonist activity at GPER in BCAEC assessed as increase in nitric oxide production at 1 uM pre-incubated with 1 uM GPER antagonist G15 for 30 mins followed by compound incubation for 10 mins by nitrate/nitrite fluorometric assay relative to untreated control
Design: scale not given: the % may be the effect or the level left
Procedure, shortened: as §2

Question: How did the Activity turn out when `Oc1cc(O)c2c(c1)O[C@H](c1ccc(O)c(O)c1)[C@H](O)C2` was run?
Answer: 60%

Question: For `C#CCOc1cc(OCC#C)c2c(c1)O[C@H](c1ccc(OCC#C)c(OCC#C)c1)[C@H](O)C2`, which Activity is on record?
Answer: 63.6%

Question: How did the Activity turn out when `C#CCOc1cc(OCC#C)c2c(c1)O[C@H](c1ccc(OCC#C)c(OCC#C)c1)[C@H](OCC#C)C2` was run?
Answer: 60%

Question: `CS(=O)(=O)O[C@@H]1Cc2c(O)cc(O)cc2O[C@@H]1c1ccc(O)c(O)c1` was tested. Which Activity did it give?
Answer: 41.8%

Question: Which Activity does the source give for `C#CCO[C@@H]1Cc2c(O)cc(O)cc2O[C@@H]1c1ccc(O)c(O)c1` here?
Answer: 70.9%

Reference: ChEMBL document CHEMBL4184234, “Synthesis of novel (-)-epicatechin derivatives as potential endothelial GPER agonists: Evaluation of biological effects” (Bioorg Med Chem Lett, 2018)
